Assay outcomes deposited in PubChem by several laboratories.
PERK inhibitor – inhibitors of human PERK kinase | CHO PERK-DD fusion, SEAP luminescence translation reporter | inhibition, % at 5.6 µM | 0.17% of 220,000 active;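 active = inhibition above the mean inhibition of all tested compounds plus 3 SD, set separately per screening campaign, cut at about 2.9% in these data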;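 note: PERK kinase domain activated by AP20187 dimerizer at 100 nM; 0% = DMSO with dimerizer and 100% = rapamycin at 8.4 µM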
APP 5'UTR act – activates APP 5'UTR luciferase reporter | SH-SY5Y APP 5'UTR luciferase reporter, luminescence; zero percent = DMSO vehicle wells | activation, % at 2 µM | 1% of 190,000 active | AID 1276;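 active = activation above a set limit, based on mean plus 3 SD of controls, cut at about 140% in these data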
STAT1 act – STAT1 signaling activation; activation (% of control), % at 5.5 µM; AID 932; 2.6% of 200,000 active; NIH 3T3 STAT1-luciferase reporter, IFN-gamma, luminescence; 100% = IFN-gamma alone, no compound;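 active = activation above the screen-wide mean activation plus 3 SD, cut at about 130% in these data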;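 note: raw ratio to IFN-gamma control signal so 100% means no change and 0% no light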
AHR act – activates the human aryl hydrocarbon receptor; 2.5% of 320,000 active; P35869; AHR-responsive luciferase reporter cells, luminescence; activation, % at 5 µM; in the data active = activation above about 47%;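 note: 0% = vehicle wells and 100% = reference agonist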
MDM2 E3 inh – inhibitors of human Mdm2 E3 ubiquitin ligase; cell-based MDM2 ubiquitination luciferase reporter, 2 h; 0 = plate control, 100 = twice control, blank-subtracted; signal enhancement, % at 5 µM; 0.11% of 210,000 active; Q00987;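 active = signal enhancement of 30% or more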;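 note: luminescence tracks abundance of the self-degrading MDM2-luciferase fusion protein; higher signal means inhibition of MDM2 E3 ligase activity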
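Test system: mammalian cells stably expressing self-ubiquitinating, self-degrading MDM2 E3–luciferase fusion; Amount: 2000 cells in each well; Medium: DMEM; Schedule: 4 h settle plus 2 h compound, 37 °C; Technique: SteadyLite luciferase luminescence after 15 min room-temperature reagent incubation; Benchmarks: plate control and blank wells.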
NF-kB expr up – NF-kB expression increase, human neuronal cells. NF-kB reporter expression; hits give high values. fold change at 12.5 µM. 1.6% of 190,000 active. AID 1239; in the data active = fold change above about 3.3
AHR act cf – confirmation of human aryl hydrocarbon receptor activators. activation, % at 9 µM. shares compounds with AHR act. human cells, AHR-responsive luciferase reporter, luminescence. 87% of 2,300 active. AID 2845; in the data active = activation above about 49%;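 note: HepG2 hepatoma cells carrying a DRE-driven firefly luciferase reporter; 0% = vehicle wells and 100% = reference agonist wells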
PXR counter – counter-screen for AHR activators: human PXR activators | shares compounds with AHR act | cell-based PXR reporter, luciferase luminescence | activation, % at 11.6 µM | 88% of 2,300 active | AID 434939; in the data active = activation above about 11%;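 note: human hepatoma DPX-2 cells expressing full-length human PXR; 0% = DMSO and 100% = reference agonist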
Target sequence (O75469 whole entry, looked up): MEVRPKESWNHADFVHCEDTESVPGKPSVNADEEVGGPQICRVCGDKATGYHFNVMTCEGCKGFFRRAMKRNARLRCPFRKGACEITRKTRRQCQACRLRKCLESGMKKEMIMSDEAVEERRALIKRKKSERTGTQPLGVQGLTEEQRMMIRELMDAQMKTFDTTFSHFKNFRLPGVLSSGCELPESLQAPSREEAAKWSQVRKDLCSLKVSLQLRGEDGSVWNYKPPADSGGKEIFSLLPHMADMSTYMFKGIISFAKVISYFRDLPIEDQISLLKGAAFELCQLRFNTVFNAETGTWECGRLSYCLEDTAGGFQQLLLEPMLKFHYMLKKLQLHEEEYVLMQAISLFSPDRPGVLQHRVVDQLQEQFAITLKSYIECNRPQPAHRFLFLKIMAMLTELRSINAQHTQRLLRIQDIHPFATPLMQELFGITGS
Active calls of the source: *; . = no result given. An excerpt weighted towards active compounds, which were near 4.5% of everything screened.

SMILES	PERK inhibitor	APP 5'UTR act	STAT1 act	AHR act	MDM2 E3 inh	NF-kB expr up	AHR act cf	PXR counter
Cc1ccc(S(=O)(=O)N(C)CC(=O)Nc2ccccc2N2CCCC2)cc1	.	.	.	2	.	.	.	.
COCCOCCn1c(CCCO)nc2ccccc21	1	14	99	0	-12	1.1	.	.
CCCn1nnc(NC(=O)c2cccc(OCC)c2)n1	0	52	124	4	-3	2.1	.	.
N#Cc1cnc(NCc2ccc(Cl)cc2Cl)nc1	.	.	.	5	.	.	.	.
O=C(Nc1nccs1)c1cc2c(s1)-c1ccccc1OC2	1	96	146*	150*	-22	2.3	115*	20*
N#Cc1ccc(OCC(O)CN2CCC(C(O)(c3ccccc3)c3ccccc3)CC2)cc1 (stereo unspecified)	.	.	.	1	.	.	.	.
CC1C/C(=C/c2ccco2)C(=O)/C(=C/c2ccco2)C1 (stereo unspecified)	0	-1	98	12	-3	1.5	.	.
CN(C)c1cc(O)c(C(=S)Nc2ccccc2)c(N(C)C)c1	0	19	107	125*	-6	0.96	102*	115*
O=S(=O)(c1ccc2ccccc2c1)N1CCCCCC1	1	1	97	15	-9	0.87	.	.
O=C(O)c1ccccc1NCc1cccs1	.	.	.	0	.	.	.	.
O=S(=O)(Nc1ccc(Cl)cn1)c1ccc(F)cc1	.	.	.	2	.	.	.	.
N#CC1=C(N)Oc2n[nH]c(-c3ccccc3)c2C1c1cccc(OC(=O)N2CCOCC2)c1 (stereo unspecified)	1	17	99	5	-4	0.97	.	.
CC(=O)/C(=N/Nc1ccc(Br)cc1)Sc1cccc2cccnc12	1	15	104	125*	-10	1	116*	180*
CCOc1cc(NC(=O)c2ccco2)c(OCC)cc1NC(=O)COc1ccccc1C	1	10	99	5	.	.	.	.
O=C(CNC(=O)c1cccc(OC(F)F)c1)OCC(=O)c1ccccc1	0	22	101	-1	-5	1	.	.
O=C1COc2ccc(C(=O)COC(=O)Cc3ccsc3)cc2N1	0	11	108	-1	-10	1.1	.	.
C/C(=N\NC(=O)c1ccc(F)cc1)c1ccccn1	.	.	.	37	.	.	.	.
COc1ccc(O)c(/C=N/NC(=S)Nc2cccnc2)c1	0	7	97	27	-20	1.2	.	.
Cc1[nH]c2ccccc2c1/C=N/NC(=O)Nc1ccccc1	0	49	131*	95*	0	1.1	136*	46*
COc1ccc(C(=O)CSc2ccc3nnc(-c4cccnc4)n3n2)cc1	0	18	95	83*	-4	0.62	74*	11*
Cn1nc(-c2ccc(Cl)cc2)c2cc(C(=O)N3CCN(c4ccccn4)CC3)sc21	-1	-11	91	106*	-16	0.35	71*	45*
O=C(CCc1nnc(C2(c3ccc(Cl)cc3)CCC2)o1)N1CCCC(O)C1 (stereo unspecified)	.	.	.	0	.	.	.	.
O=C(Nc1c(Cl)cccc1Cl)c1ccc(-c2ccccc2)cc1	0	28	112	-1	-9	1.4	.	.
Cn1c(-c2ccc(F)cc2)cnc1SCC(=O)N1CCCc2ccccc21	0	-2	94	-6	2	0.93	.	.
O=c1[nH]c(-c2ccc(O)cc2)nc2scc(-c3cccs3)c12	1	.	.	124*	-7	.	86*	23*
SMILES	PERK inhibitor	APP 5'UTR act	STAT1 act	AHR act	MDM2 E3 inh	NF-kB expr up	AHR act cf	PXR counter
Cc1ccc(C)c(OCCSc2nnc(-c3cccnc3)n2N)c1	-1	-14	99	94*	4	1.1	66*	30*
Cc1c(C(=O)O/N=C(\N)c2ccccn2)cccc1[N+](=O)[O-]	0	.	.	97*	-82	.	92*	12*
OCCCn1c(C2CCCN2c2nc(-c3ccc(F)cc3)cs2)nc2cc(C(F)(F)F)ccc21 (stereo unspecified)	.	.	.	19	.	.	.	.
CN=c1scc(C)n1/N=C/c1cc(Br)c(O)c(Br)c1	0	-4	110	118*	2	5.5*	110*	14*
COc1cc(NC(=S)NC(=O)CCc2ccccc2)cc(OC)c1	.	.	.	5	.	.	.	.
S=C(NCc1ccco1)Nc1ccc(Br)cn1	.	.	.	81*	.	.	59*	17*
Cc1cc(NC(=O)c2ccccc2-c2ccccc2)ccc1Br	-1	3	99	94*	-10	1	93*	153*
O=C(COC(=O)c1ccc(Br)o1)Nc1ccc(Br)cc1	.	.	.	6	.	.	.	.
COc1ccccc1NC(=O)CN(Cc1ccco1)C(=O)c1ccc(Cl)nc1	0	6	101	85*	4	1.3	109*	62*
O=C(Nc1cccc2cccnc12)c1ccc(Br)cc1Br	.	.	.	12	.	.	.	.
O=C(Nc1ccc2c(c1)OCO2)c1ccc2c(c1)OCO2	0	138*	132*	91*	-42	8*	19	18*
c1ccc(-c2noc(-c3cccc4ccccc34)n2)nc1	0	81	107	103*	4	2.5	21	10
O=C(Nc1ccccc1C(=O)N/N=C/c1ccco1)c1ccccc1	0	10	95	127*	-6	1	151*	18*
O=[N+]([O-])c1ccc(/C=N/n2c(CO)nc3ccccc32)s1	0	-12	77	29	-3	0.79	.	.
Cc1csc(NC(=O)CSc2ccc3nnc(-c4ccncc4)n3n2)n1	0	4	89	92*	-5	0.92	65*	.
NC(=Nc1ccccc1)NC(=O)c1nc(Cl)c(N)nc1N	.	.	.	86*	.	.	30	35*
Cc1ccc(Nc2ccc(-n3ccnc3)nn2)cc1C	0	3	105	91*	-12	1	48*	-1
CCOC(=O)c1sc(Nc2nc3c(OC)cccc3s2)nc1C	0	32	107	84*	15	0.97	127*	72*
COc1ccccc1NC(=O)c1ccc(-n2ccnc2)c([N+](=O)[O-])c1	.	.	.	95*	.	.	104*	20*
O=C(/C=C/c1ccc(Cl)c([N+](=O)[O-])c1)Nc1ccc(N2CCCC2)cc1	0	-2	100	84*	-2	1	95*	18*
CCc1ccc(C(C(=O)NC2CCCCC2)N(C(=O)CNC(=O)c2ccco2)c2cccnc2)cc1 (stereo unspecified)	0	-5	99	.	.	.	.	.
O=C(CN1C2=NCCN2c2ccccc21)c1ccc(Br)cc1	-1	12	94	112*	-6	0.89	71*	21*
COc1ccc(/C=C/c2nc(-c3ccccc3O)n[nH]2)cc1	1	170*	89	94*	-27	7.6*	46	6
Cc1nc(SCc2nc3c(F)cccc3[nH]2)c2oc3ccccc3c2n1	.	.	.	80*	.	.	80*	40*
